Only a sample is shown.
PGC1a acetyl up = compounds raising PGC1a acetylation signal, primary screen, PGC1a modulator project, cell-based, U2OS, AlphaScreen, signal-increasing mode | activation, % at 15.6 µM | overnight | 350,000 tested, 0.21% active;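 active = every replicate reaching activation of at least 50%, whatever the mean replicate activation; inconclusive = replicates that disagree or another doubt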;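 note: hits raise the AlphaScreen acetylation signal above neutral controls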
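Incubation: overnight compound treatment, 37 °C. System: U2OS cells transduced with flag-tagged PGC1a and GCN5 acetyltransferase. Detection: AlphaScreen lysate read. Compound: single-point compound dosing.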
G6PC hep suppr = suppressors of forskolin-stimulated G6PC mRNA, dose response, PGC-1a acetylation activator project, cell-based, hepatocytes, RT-qPCR, cherry-picked samples; shares compounds with PGC1a acetyl up; 240 tested, under 10 active; primary mouse hepatocytes; AID 743463, 2014; G6PC suppression (normalized activity, % of positive control; higher = more suppression), % at 26 µM;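 active = dose curves showing G6PC suppression whose half-maximal dose is at most twice the top valid dose; inconclusive = flat curves with moderate negative activity, or unreliable fits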;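 note: G6PC expression relative to GAPDH housekeeping gene as delta delta Ct; 0% = median of neutral control wells and 100% = median of positive control wells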
PCK1 hep suppr = suppression of PCK1 mRNA in primary hepatocytes, dose response, PGC-1a acetylation activator project, cell-based, primary mouse hepatocytes, RT-qPCR, cherry-pick | 230 tested, under 10 active | PCK1 expression decrease, unspecified at 26 µM | AID 743465, 2014 | shares compounds with PGC1a acetyl up | forskolin-stimulated;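 active = compounds lowering PCK1 expression whose fitted half-maximal concentration is at most twice the top tested dose; inconclusive = flat fit with moderate opposite-direction effect, or poor fit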;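 note: values are delta delta Ct of PCK1 relative to GAPDH; higher delta delta Ct means lower PCK1 expression so positive values indicate hits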
Hep PGC-1a down = suppression of PGC-1a mRNA in primary hepatocytes, dose response, PGC-1a acetylation activator project, cell-based, primary mouse hepatocytes, RT-qPCR, cherry-pick; shares compounds with PGC1a acetyl up; PGC-1a mRNA qPCR, forskolin; top dose 26 µM; 240 tested, under 10 active; AID 743467, 2014; max activity (PGC-1a expression decrease), %;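 active = compound lowering PGC-1a expression with fitted half-maximal concentration at most twice its top tested dose; inconclusive = flat curve with moderate opposite-direction effect, or poor fit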;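 note: 0% = neutral control wells median and 100% = positive control wells median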
The depositor's hits bear a star; i = inactive; ? = inconclusive; . = not tested or not shown; [ ] = remark or other dose.

SMILES	PGC1a acetyl up	others
C[C@H]1CN([C@@H](C)CO)S(=O)(=O)c2ccc(C#CCN(C)C)cc2O[C@@H]1CN(C)Cc1ccc2c(c1)OCO2	?	G6PC hep suppr=304;PCK1 hep suppr=132;Hep PGC-1a down=45
CO[C@H]1CN(C)C(=O)c2cc(NC(=O)Nc3ccc(Cl)cc3)ccc2OC[C@H](C)NC[C@@H]1C	-43
CC(=O)c1ccc(N2CCN(C(=O)C(=O)c3c(C)[nH]c4ccccc34)CC2)cc1	66*	G6PC hep suppr=-37;PCK1 hep suppr=-14;Hep PGC-1a down=-14
CCOC(=O)c1ccccc1NS(=O)(=O)c1ccc(OCC)cc1	?	G6PC hep suppr=17;PCK1 hep suppr=50;Hep PGC-1a down=70
CCO[C@H]1OC(C(=O)N2CCCCCCC2)=C[C@@H](C2CCCCC2)[C@@H]1CCCO	84*	G6PC hep suppr=-2;PCK1 hep suppr=62;Hep PGC-1a down=51
O=C(CC1CC1)N[C@@H]1CC[C@@H](CCNS(=O)(=O)c2ccc(Cl)cc2)O[C@@H]1CO	-56
Cc1cc2c(cc1S(=O)(=O)N1CCc3ccccc31)NC(=O)CO2	?	PCK1 hep suppr=19;Hep PGC-1a down=15
C[C@@H]1CN([C@H](C)CO)C(=O)c2c(c3ccccc3n2C)-c2ccccc2CO[C@@H]1CN(C)C(=O)Nc1ccc2c(c1)OCO2	?	G6PC hep suppr=9;PCK1 hep suppr=78;Hep PGC-1a down=?
CC(=O)c1cccc(N(C(=O)c2cnccn2)C(C(=O)NCc2ccccc2)c2ccco2)c1 (stereo unspecified)	96*	G6PC hep suppr=45;PCK1 hep suppr=129;Hep PGC-1a down=188
COc1ccccc1C1c2c(C)nn(-c3ccccc3)c2NC(=O)C1NC(=O)c1ccccc1 (stereo unspecified)	-48
CS(=O)(=O)Nc1ccc2c(c1)[C@@H]1C[C@H](CC(=O)N3CCc4ccccc4C3)O[C@@H](CO)[C@@H]1O2	-41
COc1ccc(-c2c(-c3cc(OC)cc(OC)c3)n(C)c3ccc(-c4cnc(N)nc4)cc23)cc1	?	G6PC hep suppr=998;PCK1 hep suppr=516;Hep PGC-1a down=63
CC1C(=O)C(C)(C)C(=O)OC1c1ccccc1 (stereo unspecified)	-49
COc1ccc(OC)c(Nc2ccc(C(=O)O)cc2[N+](=O)[O-])c1	-42
COc1ccc(CN(Cc2cc3ccc(C)cc3[nH]c2=O)Cc2nnnn2C2CCCC2)cc1	-53
Cc1nn2c(NCCCN3CCOCC3)c3c(nc2c1-c1ccccc1)CCC3	67*	G6PC hep suppr=i;PCK1 hep suppr=426;Hep PGC-1a down=53
O=C(Nc1cccnc1)c1ccc(Br)s1	?	G6PC hep suppr=-8;PCK1 hep suppr=27;Hep PGC-1a down=47
Cc1cccc(-c2ccc3[nH]c4c(c3c2)CCN2C[C@@H]([C@H](C)O)[C@@H](N(C)C(=O)NC3CCCCC3)C[C@@H]42)c1	-40
Cc1ccc2[nH]c(=O)c(CN(Cc3ccc4c(c3)OCO4)Cc3nnnn3C3CCCC3)cc2c1	58*	G6PC hep suppr=27;PCK1 hep suppr=85;Hep PGC-1a down=65
COc1ccc2c(c1)c(CC(=O)OCC(N)=O)c(C)n2C(=O)c1ccc(Cl)cc1	-45
C[C@@H]1CN([C@@H](C)CO)S(=O)(=O)c2ccc(C3=CCCCC3)cc2O[C@H]1CN(C)C	-48
COc1cc(NC(=O)c2cccs2)c(OC)cc1NC(=O)CCC(=O)Nc1ccc2ncccc2c1	366*	G6PC hep suppr=189;PCK1 hep suppr=?;Hep PGC-1a down=?
Cc1ccc(S(=O)(=O)N(C)C[C@@H]2Oc3cc(C#Cc4ccncc4)ccc3S(=O)(=O)N([C@@H](C)CO)C[C@H]2C)cc1	-60
O=C(CN1CCC(n2cnc3cccnc32)CC1)NCc1cccs1	.	G6PC hep suppr=17;PCK1 hep suppr=30;Hep PGC-1a down=38
C=CCn1cccc(/C=C/C(=O)c2ccc(C(C)(C)C)cc2)c1=S	-53
SMILES	PGC1a acetyl up	others
COc1ccccc1C(=O)N1C(CC(=O)Nc2cc(Cl)ccc2C)C(=O)NC2CCCCC21 (stereo unspecified)	-44
Brc1ccc2ncnc(NCc3ccccc3)c2c1	-42
CC(C)CC#Cc1ccc2c(c1)O[C@H](CN(C)C)[C@@H](C)CN([C@H](C)CO)S2(=O)=O	59*
CCC(=O)NC(c1cccs1)c1ccc2cccnc2c1O (stereo unspecified)	-47
O=C1/C(=C\c2ccc(Cl)c(Cl)c2)CN(C(=O)CCN2CCOCC2)C/C1=C/c1ccc(Cl)c(Cl)c1	-54
O=C(CCn1nnc2ccccc21)Nc1nnc(Cc2ccccc2)s1	63*	G6PC hep suppr=-50;Hep PGC-1a down=?
Cc1cc(F)cc(-c2cc(C(=O)NCc3ccccc3)[nH]n2)c1	-41
O=C(NCc1cccs1)C1Cc2c(-c3ccc(Cl)cc3)ccnc2O1 (stereo unspecified)	101*	G6PC hep suppr=13;PCK1 hep suppr=6.5;Hep PGC-1a down=48
COc1ccc(OC)c(CNS(=O)(=O)c2cc(-c3cc(C)no3)ccc2OC)c1	-51
C[C@H](CO)N1C[C@H](C)[C@@H](CN(C)C(=O)Nc2ccc(-c3cccs3)cc2)OCc2cnnn2CCCC1=O	-46
CC(=O)[C@H]1CC[C@H]2[C@@H]3CC=C4C[C@@H](OS(=O)(=O)O)CC[C@]4(C)[C@H]3CC[C@]12C	-47
C=CCn1c(C)nnc1SCC(=O)NC1CC1	-50
